# In publication PMC8911105 (Journal of Pharmaceutical Investigation, 2022):
# Like-named read-outs stand apart in the source and are kept apart here.
# What was measured:
# rat OCTN1 (rOCTN1) = experiment: RT-qPCR of rOCTN1 mRNA expression in organs of 1,25; assay type: in vivo; settings: for Decrease in rOCTN1 mRNA expression level compared to control rats: 2.56 nmol/kg/day i.p. for four days, normalized to GAPDH
# [1] = Body weight of rats during 1,25; assay type: in vivo, rat; settings: after pretreatment with 1,25(OH)2D3 2.56 nmol/kg/day for four days
# [2] = humans; oral administration; ref Cheah et al. [2017]; cited from earlier work
# [3] = Basal level of endogenous ergothioneine in plasma, urine and tissues; assay type: in vivo, rat; settings: for Decrease in Kp of basal endogenous ergothioneine after 1,25(OH)2D3 pretreatment: treated vs control
# How it was run: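 Rats got 1,25(OH)2D3 2.56 nmol/kg/day for four days, with no ergothioneine given. Tail-vein blood (0.3 mL) was drawn 30 min before each dose and at the same time on days 5–6. Urine was collected over 24 h from day 5 to 6, and seven tissues were taken on day 6. LC-MS/MS was run with a 2–10,000 ng/mL calibration (LLOQ 2 ng/mL). n = 5 control, 6 treated; means ± SD; unpaired two-tailed t-test.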
# [4] = assay type: in vivo, rat
# How it was run: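 After four days of 1,25(OH)2D3 pretreatment, rats under ip Zoletil/Rompun (20 mg/kg) had femoral vein and artery cannulated. Aqueous ergothioneine (2 mg/mL) was given at 2 mg/kg IV. Plasma was sampled 0–1,440 min with heparinized-saline replacement. Plasma and urine were diluted 50- and 100-fold with 1% BSA for LC-MS/MS. AUC, CL, Vss and MRT came from non-compartmental analysis. Kp fold change was exogenous over basal Kp.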
# [5] = mice; oral administration; ref Kato et al. [2010]; cited from earlier work
# [6] = brain, 1,25(OH)2D3-treated rats
# [7] = heart, 1,25(OH)2D3-treated rats
# [8] = kidney, 1,25(OH)2D3-treated rats
# [9] = muscle, 1,25(OH)2D3-treated rats
# [10] = spleen, 1,25(OH)2D3-treated rats
# [11] = 2 mg/kg IV, 1,25(OH)2D3-treated rats
smiles,measurement,setting,value
"C=C1/C(=C\C=C2/CCC[C@]3(C)[C@@H]([C@H](C)CCCC(C)(C)O)CC[C@@H]23)C[C@@H](O)C[C@@H]1O [1,25(OH)2D3, 1α,25-dihydroxyvitamin D3]",Decrease in rOCTN1 mRNA expression level compared to control rats,rat OCTN1 (rOCTN1); brain,27%
same,Decrease in rOCTN1 mRNA expression level compared to control rats,rat OCTN1 (rOCTN1); kidney,77%
same,Change in rOCTN1 mRNA levels,"rat OCTN1 (rOCTN1); other tissues, such as the liver, spleen, and heart",no significant changes
same,Weight gain compared with control rats,[1],significantly lower
"C[N+](C)(C)[C@@H](Cc1c[nH]c(=S)[nH]1)C(=O)[O-] [ergothioneine, l-ergothioneine]",Urinary recovery of ergothioneine,[2],< 4%
same,"Cumulative amount of ergothioneine excreted in urine for 24 h (basal, endogenous)","[3]; 1,25(OH)2D3-treated group",1880 ng
same,Basal plasma level of endogenous ergothioneine compared with control,"[3]; 1,25(OH)2D3-treated group, third day to sixth day of pretreatment",significantly increased
same,"Tissue partition coefficient (Kp), basal endogenous ergothioneine",[3]; [6],1.587 ± 0.929
same,"Tissue partition coefficient (Kp), basal endogenous ergothioneine","[3]; brain, control rats",3.585 ± 0.447
same,"Cumulative amount of ergothioneine excreted in urine for 24 h (basal, endogenous)",[3]; control group,3858 ng
same,"Tissue partition coefficient (Kp), basal endogenous ergothioneine",[3]; [7],22.25 ± 15.27
same,"Tissue partition coefficient (Kp), basal endogenous ergothioneine","[3]; heart, control rats",34.59 ± 7.01
same,"Tissue partition coefficient (Kp), basal endogenous ergothioneine",[3]; [8],20.56 ± 11.88
same,"Tissue partition coefficient (Kp), basal endogenous ergothioneine","[3]; kidney, control rats",60.85 ± 10.93
same,"Decrease in Kp of basal endogenous ergothioneine after 1,25(OH)2D3 pretreatment",[3]; kidneys,66.2%
same,"Tissue partition coefficient (Kp), basal endogenous ergothioneine","[3]; liver, 1,25(OH)2D3-treated rats (n = 6)",106.7 ± 62.3
same,"Tissue partition coefficient (Kp), basal endogenous ergothioneine","[3]; liver, control rats (n = 5)",224.4 ± 53.9
same,"Decrease in Kp of basal endogenous ergothioneine after 1,25(OH)2D3 pretreatment",[3]; liver,52.4%
same,"Tissue partition coefficient (Kp), basal endogenous ergothioneine","[3]; lung, 1,25(OH)2D3-treated rats",17.75 ± 11.47
same,"Tissue partition coefficient (Kp), basal endogenous ergothioneine","[3]; lung, control rats",30.67 ± 6.68
same,"Tissue partition coefficient (Kp), basal endogenous ergothioneine",[3]; [9],4.471 ± 3.279
same,"Tissue partition coefficient (Kp), basal endogenous ergothioneine","[3]; muscle, control rats",8.385 ± 1.141
same,"Decrease in Kp of basal endogenous ergothioneine after 1,25(OH)2D3 pretreatment",[3]; muscle,46.7%
same,"Tissue partition coefficient (Kp), basal endogenous ergothioneine",[3]; [10],15.22 ± 7.87
same,"Tissue partition coefficient (Kp), basal endogenous ergothioneine","[3]; spleen, control rats",42.50 ± 14.19
same,"Decrease in Kp of basal endogenous ergothioneine after 1,25(OH)2D3 pretreatment",[3]; spleen,64.2%
same,CL,[4]; [11],1.894 ± 0.733 mL/min/kg
same,MRT,[4]; [11],33.50 ± 20.07 h
same,Urinary recovery of ergothioneine within 24 h,[4]; [11],1.08%
same,Vss,[4]; [11],3298 ± 959 mL/kg
same,AUC∞,"[4]; 2 mg/kg IV, 1,25(OH)2D3-treated rats (n = 6)",1198 ± 457 µg·min/mL
same,CL,"[4]; 2 mg/kg IV, control rats",3.729 ± 1.734 mL/min/kg
same,MRT,"[4]; 2 mg/kg IV, control rats",27.11 ± 17.31 h
same,Urinary recovery of ergothioneine within 24 h,"[4]; 2 mg/kg IV, control rats",3.89%
same,Vss,"[4]; 2 mg/kg IV, control rats",4820 ± 1291 mL/kg
same,AUC∞,"[4]; 2 mg/kg IV, control rats (n = 7)",647.5 ± 327.5 µg·min/mL
same,"Decrease in total clearance in 1,25(OH)2D3-treated rats","[4]; 2 mg/kg IV, treated vs control",49%
same,"Increase in AUC∞ in 1,25(OH)2D3-treated rats","[4]; 2 mg/kg IV, treated vs control",85%
same,"Tissue partition coefficient (Kp), IV exogenous ergothioneine",[4]; [6],2.909 ± 0.448
same,"Tissue partition coefficient (Kp), IV exogenous ergothioneine","[4]; brain, control rats",4.799 ± 1.199
same,"Tissue partition coefficient (Kp), IV exogenous ergothioneine",[4]; [7],39.88 ± 10.04
same,"Tissue partition coefficient (Kp), IV exogenous ergothioneine","[4]; heart, control rats",81.04 ± 37.23
same,Fold change of Kp (exogenous versus endogenous basal),"[4]; kidney, 1,25(OH)2D3-treated group",3.70 fold
same,"Tissue partition coefficient (Kp), IV exogenous ergothioneine",[4]; [8],76.12 ± 47.89
same,Fold change of Kp (exogenous versus endogenous basal),"[4]; kidney, control group",3.13 fold
same,"Tissue partition coefficient (Kp), IV exogenous ergothioneine","[4]; kidney, control rats",190.7 ± 59.4
same,"Tissue partition coefficient (Kp), IV exogenous ergothioneine","[4]; liver, 1,25(OH)2D3-treated rats (n = 6), 24 h after 2 mg/kg IV",237.3 ± 82.8
same,"Tissue partition coefficient (Kp), IV exogenous ergothioneine","[4]; liver, control rats (n = 5), 24 h after 2 mg/kg IV",407.8 ± 113.9
same,"Tissue partition coefficient (Kp), IV exogenous ergothioneine","[4]; lung, 1,25(OH)2D3-treated rats",38.61 ± 8.48
same,"Tissue partition coefficient (Kp), IV exogenous ergothioneine","[4]; lung, control rats",57.37 ± 14.60
same,"Tissue partition coefficient (Kp), IV exogenous ergothioneine",[4]; [9],10.25 ± 3.90
same,"Tissue partition coefficient (Kp), IV exogenous ergothioneine","[4]; muscle, control rats",19.43 ± 8.95
same,"Tissue partition coefficient (Kp), IV exogenous ergothioneine",[4]; [10],21.89 ± 2.34
same,"Tissue partition coefficient (Kp), IV exogenous ergothioneine","[4]; spleen, control rats",70.56 ± 17.46
same,Urinary recovery of ergothioneine,[5],< 4%
